Rows were chosen to be rich in hits. Some 4.2% of all compounds tested hit in one or more screens of this group.
GalR3 antagonist: blocks the human galanin receptor 3; HEK293 GalR3-CNG cAMP membrane potential fluorescence; galR3 body fused to GalR1 C-terminus; inhibition, % at 3 µM; hit rate 0.44% among 360,000;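 active means inhibition above the screen-wide average plus 3 SD, cut at about 13% in these data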;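 further: forskolin and galanin both at EC90 stimulate the cells; cAMP rise reported by CNG channel membrane potential dye signal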
CHO parental Ca: counter-screen: ATP calcium response change in parental CHO cells. parental CHO-K1, ATP-induced calcium, Fluo-8 fluorescence. inhibition, % at 5.6 µM. hit rate 0.63% among 330,000. AID 463079;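 active means inhibition above that plate's mean sample inhibition plus 3 SD, cut at about 26% in these data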
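Measured by: calcium-sensitive Fluo-8 fluorescence / Test system: CHO parental line / Controls: ATP-challenged DMSO wells low, unchallenged DMSO wells high / Measure: % inhibition / Compound: single nominal dose of 5.6 µM per compound / Replicates: single well per compound, no replicates / Reagent: ATP as calcium-mobilizing challenge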
TAAR1 antagonist: antagonists of human TAAR1; Q96RJ0; CHO RD-HGA16 TAAR1, Fluo-8 calcium fluorescence, antagonist; inhibition, % at 3 µM; hit rate 1.5% among 360,000; AID 624466;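 active means inhibition above a per-plate cutoff, the mean inhibition of test compounds on that plate plus 3 SD, cut at about 49% in these data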
Target sequence (Q96RJ0 whole entry, looked up): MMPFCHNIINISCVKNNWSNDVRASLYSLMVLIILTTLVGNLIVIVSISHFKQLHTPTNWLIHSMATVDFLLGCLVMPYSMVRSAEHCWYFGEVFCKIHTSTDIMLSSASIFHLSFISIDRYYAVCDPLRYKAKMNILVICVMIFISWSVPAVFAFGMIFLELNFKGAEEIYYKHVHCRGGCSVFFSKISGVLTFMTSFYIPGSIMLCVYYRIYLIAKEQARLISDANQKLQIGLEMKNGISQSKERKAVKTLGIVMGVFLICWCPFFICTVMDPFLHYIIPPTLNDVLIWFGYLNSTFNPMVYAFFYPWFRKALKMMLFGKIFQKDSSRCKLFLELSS
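Test system – hTAAR1-expressing CHO RD-HGA16 cells, Gα16-coupled · Also added – β-PEA at EC80 concentration, post-compound challenge · Compound – 3 µM, single point · Incubation – dye loading 75 min at 37 °C, then 30 min room temperature · Measured by – Fluo-8 intracellular calcium dye fluorescence, real-time kinetic reads · Benchmarks – vehicle and agonist controls · Replicates – singlicate, one well per test compound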
TAAR1 ag: human TAAR1 agonism; hit rate 0.99% among 360,000; Q96RJ0; activation, % at 3 µM; CHO RD-HGA16 TAAR1, Fluo-8 calcium fluorescence; vehicle wells 0%, saturating PEA agonist 100%;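 active means activation above the mean activation of all test compounds in the run plus 3 SD, cut at about 38% in these data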
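Test system: RD-HGA16 (CHO) cells co-expressing Gα16 and hTAAR1 | Doses: Single dose, 3 µM | Schedule: 17-24 h seeding, 75 min 37 °C dye, 30 min RT | Evaluation: % activation from peak over basal fluorescence ratio, DMSO-to-PEA scaled | Technique: Kinetic Fluo-8 calcium fluorescence | Benchmarks: Low control DMSO, high control PEA (EC100)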
OX1R antag-1: OX1R (human) antagonism. O43613. OX1R-expressing cells, FRET antagonist read-out. inhibition, % at 6.6 µM. hit rate 1.8% among 330,000. AID 485270; in the data active means inhibition mostly above about 38%, no sharp cut-off; inactive means mostly below about 40%
OX1R antag-2: blocks the human orexin 1 receptor; hit rate 0.43% among 330,000; CHO/OX1R cells, Fluo-8 calcium fluorescence, orexin A; inhibition, % at 5 µM; AID 434989;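 active means inhibition above its plate's threshold, mean inhibition of all tested compounds on the plate plus 3 SD, cut at about 37% in these data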
GalR3 conf: confirmation of human galanin receptor 3 antagonists; shares compounds with GalR3 antagonist; HEK293 GalR3 CNG cAMP biosensor, membrane potential fluorescence; galR3 fused to GalR1 carboxy tail; challenged with forskolin and galanin at EC90; inhibition, % at 3 µM; hit rate 59% among 1,600; AID 652245;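 active means inhibition above the primary screen's cutoff, the mean inhibition of all screened compounds plus 3 SD, cut at about 13% in these data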
HEK-CNG parental: acts as nonspecific agonist in parental HEK-CNG cells; hit rate 10% among 1,600; shares compounds with GalR3 antagonist; AID 652268; HEK293-CNG parental cells, cAMP membrane potential fluorescence; normalised: DMSO wells 0%, forskolin wells 100%; activation, % at 3 µM; in the data active means activation above about 1.3%
A number is an active result; - = inactive; . = not tested or not shown.

SMILES | GalR3 antagonist | CHO parental Ca | TAAR1 antagonist | TAAR1 ag | OX1R antag-1 | OX1R antag-2 | GalR3 conf | HEK-CNG parental
COc1ccccc1/C=C/C(=O)NCC(=O)N/N=C/c1cccnc1 | - | - | - | - | - | - | . | .
Cc1ccccc1N1C(=O)c2cccc([N+](=O)[O-])c2C1=O | - | . | - | - | . | . | . | .
COc1cc(Cn2c(-c3ccc(O)c(OC)c3)nc3ccccc32)ccc1O | 23.2 | - | - | - | - | - | 17.4 | -
CN(C)C(CNC(=O)c1ccc(Cl)c(S(=O)(=O)N2CCCCCC2)c1)c1ccccc1 (stereo not drawn) | 71 | - | - | - | - | - | 88 | 1.3
O=C(NN=C(c1ccccc1)c1ccccn1)c1ccccc1 | 12.7 | - | - | - | - | - | 39.4 | -
CC1(C)C(=O)Nc2ccccc2N1C(=O)COC(=O)c1cc(S(=O)(=O)N2CCOCC2)ccc1F | 39 | - | - | - | - | - | 16 | -
COc1ccc(S(=O)(=O)NCc2ccco2)cc1-c1nnc2c3ccccc3c(C)nn12 | 28 | - | - | - | - | - | 15 | -
Cc1nc(C)n(CC(=O)N2CCCC(C(=O)c3cccc4ccccc34)C2)n1 (stereo not drawn) | 12.8 | - | - | - | - | - | - | -
O=C(CNC(=O)c1ccc(Br)cc1)NCC(=O)OCC(=O)c1ccc(F)cc1 | - | . | - | - | . | . | . | .
CS(=O)(=O)N1CCN(c2ccccc2NC(=S)NC(=O)c2cccs2)CC1 | - | - | - | - | - | - | . | .
Cc1cc(C(=O)CSc2nnnn2C)c(C)n1Cc1ccco1 | - | - | - | - | - | - | . | .
CCc1nc2ccccc2c(C(=O)OCC(=O)Nc2cccc(S(=O)(=O)NC3=NCCCCC3)c2)c1C | 14 | - | - | - | - | - | - | -
O=C(Nc1cccc(N=Cc2cc(Br)cc(Br)c2O)c1)c1ccco1 | 17 | - | - | - | - | - | 14 | -
CCOc1cc(/C=C2/SC(=S)N(C)C2=O)ccc1Oc1ccc([N+](=O)[O-])cc1[N+](=O)[O-] | . | - | . | . | - | - | . | .
CCOc1ccc(N(CC(=O)NCCc2ccc(C)cc2)S(=O)(=O)c2c(C)noc2C)cc1 | - | - | - | - | - | - | . | .
CC1CCCN(C(=O)c2ccc([N+](=O)[O-])o2)C1 (stereo not drawn) | - | - | - | - | - | - | . | .
Cc1noc(C)c1CSCC(=O)Oc1ccc(N(C)S(=O)(=O)c2ccccc2)cc1 | - | - | - | - | - | - | . | .
COc1ccccc1CCNC(=O)C(=O)NCC1OCCN1S(=O)(=O)c1ccc2c(c1)OCCO2 (stereo not drawn) | 13.9 | - | - | 39.2 | - | - | - | -
CCOC(=O)c1ccc(NC(=O)c2nc[nH]c2C(=O)NC2CCN(C(=O)OC(C)(C)C)CC2)cc1 | 17 | - | - | - | - | - | - | -
Cc1cc(Sc2ccc([N+](=O)[O-])cn2)ccc1Br | - | - | - | - | - | - | . | .
CC(C)(C)NCC(O)Cn1cc(C=O)c2ccccc21 (stereo not drawn) | 14.2 | - | - | - | - | - | 36.0 | -
CCOC(=O)c1ccc(Oc2cn[nH]c2-c2ccc(O)cc2O)cc1 | 17 | - | - | - | - | - | - | 4.4
CCc1nnc(NC(=O)c2nc3nc(C)cc(C)n3n2)s1 | 12.8 | - | - | - | - | - | - | -
COc1ccc(OC)c(/C=C/C(=O)OCC(=O)NCc2cccs2)c1 | - | - | - | - | - | - | . | .
CCOC(=O)CSc1nc2cc3c(cc2cc1C#N)OCO3 | - | - | - | - | - | - | . | .
O=C(OCN1C(=O)c2ccccc2C1=O)c1cc(S(=O)(=O)N2CCOCC2)ccc1F | 13 | . | - | - | . | . | 24 | -
CN=C1SC(CC(=O)Nc2ccccc2F)C(=O)N1/N=C/c1ccc(O)c(OC)c1 (stereo not drawn) | 21.8 | - | - | - | - | - | 14.7 | -
